Measurements reported in ChEMBL document CHEMBL1131067, “Tolerance in the replacement of the benzhydrylic O atom in 4-[2-(diphenylmethoxy)ethyl]-1-benzylpiperidine derivatives by an N atom: development of new-generation potent and selective N-analogue molecules for the dopamine transporter” (J Med Chem, 1998).

Assays:
[1] = target: T1, Sodium-dependent dopamine transporter (Homo sapiens, UniProt Q01959); assay: Affinity was evaluated using [3H]WIN-35428 (radioligand) on Cloned human Dopamine transporter expressed in HEK cells; format: cell-based, HEK293
[2] = target: Sodium-dependent serotonin transporter (Homo sapiens, UniProt P31645); assay: Affinity was evaluated using [3H]citalopram (radioligand) on human serotonin transporter expressed in HEK cells; format: cell-based, HEK293
[3] = target: T1, Sodium-dependent dopamine transporter; assay: Affinity was evaluated using [3H]DA (radioligand) on Cloned human Dopamine transporter expressed in HEK cells; format: cell-based, HEK293
How it was run: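 HEK-293 cells stably expressing cloned hDAT, suspended intact; preincubated with inhibitor 15 min at room temperature in pH 7.4 Na phosphate/NaCl/KCl/MgSO4/glucose/CaCl2 buffer with 0.1 mM tropolone, then [3H]dopamine added for 8 min more; ended with ice-cold buffer. Compounds from DMSO stocks, 0.5% final DMSO, at least five concentrations.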

[4] = target: Sodium-dependent dopamine transporter (Rattus norvegicus, UniProt P23977); assay: IC50 value was evaluated using [3H]WIN-35428 (radioligand) on Dopamine transporter in rat striatum.; format: tissue-based
[5] = target: Sodium-dependent serotonin transporter (Rattus norvegicus, UniProt P31652); assay: IC50 value was evaluated using [3H]citalopram (radioligand) on serotonin transporter in rat striatum.; format: tissue-based
Sodium-dependent serotonin transporter (Rattus norvegicus, UniProt P31652), sequence (P31652 whole entry): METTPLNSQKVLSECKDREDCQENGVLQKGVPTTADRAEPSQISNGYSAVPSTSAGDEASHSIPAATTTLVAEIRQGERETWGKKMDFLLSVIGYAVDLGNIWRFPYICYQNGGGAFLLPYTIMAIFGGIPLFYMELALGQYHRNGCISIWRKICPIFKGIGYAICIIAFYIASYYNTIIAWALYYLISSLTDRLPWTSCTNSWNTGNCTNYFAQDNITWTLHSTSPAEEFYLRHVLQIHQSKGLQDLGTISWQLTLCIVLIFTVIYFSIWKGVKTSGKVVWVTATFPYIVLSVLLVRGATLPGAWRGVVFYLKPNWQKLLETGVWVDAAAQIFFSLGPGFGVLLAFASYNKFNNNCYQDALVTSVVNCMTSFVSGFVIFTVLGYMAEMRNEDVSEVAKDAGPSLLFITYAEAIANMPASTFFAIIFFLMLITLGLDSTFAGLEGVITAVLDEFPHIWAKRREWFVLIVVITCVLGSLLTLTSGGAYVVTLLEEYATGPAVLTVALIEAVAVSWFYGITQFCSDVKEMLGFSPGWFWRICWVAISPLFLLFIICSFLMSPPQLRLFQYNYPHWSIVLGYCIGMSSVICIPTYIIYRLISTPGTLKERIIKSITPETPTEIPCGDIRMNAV

T1 sequence (Q01959 whole entry): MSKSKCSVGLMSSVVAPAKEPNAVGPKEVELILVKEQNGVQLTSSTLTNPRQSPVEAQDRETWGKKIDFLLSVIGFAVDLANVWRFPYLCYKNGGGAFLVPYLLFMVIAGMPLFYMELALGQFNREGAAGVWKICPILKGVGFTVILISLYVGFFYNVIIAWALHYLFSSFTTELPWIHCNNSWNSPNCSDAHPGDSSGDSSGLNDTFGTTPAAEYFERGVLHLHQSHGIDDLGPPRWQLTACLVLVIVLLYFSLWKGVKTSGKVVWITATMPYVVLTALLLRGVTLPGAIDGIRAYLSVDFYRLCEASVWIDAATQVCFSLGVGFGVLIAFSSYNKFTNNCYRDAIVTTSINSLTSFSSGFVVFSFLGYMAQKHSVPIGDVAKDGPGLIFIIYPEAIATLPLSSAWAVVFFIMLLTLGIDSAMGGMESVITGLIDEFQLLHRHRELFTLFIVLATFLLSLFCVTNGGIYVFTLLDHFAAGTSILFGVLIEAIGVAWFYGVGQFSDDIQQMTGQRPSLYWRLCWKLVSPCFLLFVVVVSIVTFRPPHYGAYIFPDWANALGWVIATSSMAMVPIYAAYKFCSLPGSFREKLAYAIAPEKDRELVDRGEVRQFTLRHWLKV
Sodium-dependent serotonin transporter (Homo sapiens, UniProt P31645), sequence (P31645 whole entry): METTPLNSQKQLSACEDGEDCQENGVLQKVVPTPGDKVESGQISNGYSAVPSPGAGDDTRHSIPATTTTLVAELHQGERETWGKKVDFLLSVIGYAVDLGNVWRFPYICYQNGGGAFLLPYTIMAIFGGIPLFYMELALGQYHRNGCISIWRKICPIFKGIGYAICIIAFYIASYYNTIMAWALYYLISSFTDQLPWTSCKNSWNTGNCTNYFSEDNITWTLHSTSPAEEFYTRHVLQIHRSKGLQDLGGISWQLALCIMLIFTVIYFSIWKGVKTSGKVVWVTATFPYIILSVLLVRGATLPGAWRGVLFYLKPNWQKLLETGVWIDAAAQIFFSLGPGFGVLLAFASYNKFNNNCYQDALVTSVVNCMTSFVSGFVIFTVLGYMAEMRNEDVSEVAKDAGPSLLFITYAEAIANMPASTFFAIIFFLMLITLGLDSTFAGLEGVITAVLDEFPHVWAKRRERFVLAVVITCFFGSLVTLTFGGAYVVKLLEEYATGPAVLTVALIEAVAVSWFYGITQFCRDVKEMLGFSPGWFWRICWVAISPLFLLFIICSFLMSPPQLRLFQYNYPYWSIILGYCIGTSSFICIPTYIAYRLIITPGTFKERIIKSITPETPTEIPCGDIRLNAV
Sodium-dependent dopamine transporter (Rattus norvegicus, UniProt P23977), sequence (P23977 whole entry): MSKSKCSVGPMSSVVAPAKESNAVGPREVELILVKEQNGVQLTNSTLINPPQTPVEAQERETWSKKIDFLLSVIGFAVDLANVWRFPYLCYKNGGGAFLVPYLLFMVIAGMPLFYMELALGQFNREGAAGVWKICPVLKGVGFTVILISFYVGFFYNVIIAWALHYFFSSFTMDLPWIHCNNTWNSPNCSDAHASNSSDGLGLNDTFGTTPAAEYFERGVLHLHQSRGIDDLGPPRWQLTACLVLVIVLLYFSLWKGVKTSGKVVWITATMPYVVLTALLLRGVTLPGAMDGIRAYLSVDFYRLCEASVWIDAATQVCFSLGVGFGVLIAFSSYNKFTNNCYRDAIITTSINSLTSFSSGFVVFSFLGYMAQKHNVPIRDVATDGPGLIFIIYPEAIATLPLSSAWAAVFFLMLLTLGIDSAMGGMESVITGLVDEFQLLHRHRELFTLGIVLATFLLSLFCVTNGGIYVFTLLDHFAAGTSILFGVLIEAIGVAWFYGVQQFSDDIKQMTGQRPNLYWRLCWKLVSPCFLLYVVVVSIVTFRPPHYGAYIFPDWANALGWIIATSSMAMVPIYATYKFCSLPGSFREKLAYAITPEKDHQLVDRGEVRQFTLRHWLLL

Row | Compound | IC50 [1] [µM] | IC50 [2] [µM] | IC50 [3] [µM] | IC50 [4] [µM] | IC50 [5] [µM]
1 | Fc1ccc(CN2CCC(CCOC(c3ccccc3)c3ccccc3)CC2)cc1 | 0.0376 | – | – | – | –
2 | Fc1ccc(C(OCCC2CCN(Cc3ccccc3)CC2)c2ccc(F)cc2)cc1 | 0.035 | – | – | – | –

More lines, now with the values ahead:

Row | IC50 [1] [µM] | IC50 [2] [µM] | IC50 [3] [µM] | IC50 [4] [µM] | IC50 [5] [µM] | Compound
3 | 3.21 | 49.2 | – | – | – | O=C(CC1CCN(Cc2ccc(F)cc2)CC1)NC(c1ccccc1)c1ccccc1
4 | 0.033 | 10.7 | 0.058 | – | – | Fc1ccc(C(NCCC2CCN(Cc3ccccc3)CC2)c2ccc(F)cc2)cc1
5 | 0.03 | 5.85 | 0.032 | 0.0094 | 0.585 | Fc1ccc(CN2CCC(CCNC(c3ccccc3)c3ccccc3)CC2)cc1
